Experimental findings from ChEMBL document CHEMBL1124947, “Cationic antiprotozoal drugs. Trypanocidal activity of 2-(4'-formylphenyl)imidazo[1,2-a]pyridinium guanylhydrazones and related derivatives of quaternary heteroaromatic compounds” (J Med Chem, 1990) are described below.

What all share (format): functional
The subject of assay [1] is Mus musculus. Nature of the assay: Trypanocidal Activity at I.C.E. value 0.38 when administered subcutaneously. The gist of the method: (§1)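 Blood-stage T. rhodesiense infection came from a standard inoculum lethal to all untreated mice. Drug was given by subcutaneous injection to groups of five mice. Survival beyond 30 days counted as cure. […] Sub-curative doses scored 0, and data were normalized at each dose.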

Assay [2] has as its system Trypanosoma brucei rhodesiense. Nature of the assay: In Vitro measurement of inhibition of Leucine uptake in cell culture of Trypanosoma rhodesiense. As to conditions: read-out: ID50 (the source's name). In short, it runs like this: (§2)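 Trypanosomes harvested from infected rats, cultured 3 h with several concentrations of drug, usually 0.1–100 µg/mL. Radiolabeled L-leucine uptake measured. ID50 is the concentration in µg/mL giving 50% inhibition of incorporation.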

The subject of assay [3] is Trypanosoma brucei rhodesiense. Kind of assay: In Vitro measurement of inhibition of Thymidine uptake in cell culture of Trypanosoma rhodesiense. As to conditions: read-out: ID50 (the source's name).
The test system of assay [4] is Mus musculus. Kind of assay: Trypanocidal Activity at I.C.E. value 0.55 when administered perorally.
Assay [5] relates to Mus musculus. Kind of assay: Trypanocidal Activity at I.C.E. value 0.87 when administered subcutaneously. In short, it runs like this:
(§3)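 Mice, in groups of five per dose, were given a standard inoculum of blood-stage T. rhodesiense that is lethal to all untreated controls, then dosed subcutaneously. Usually 11 dose levels were used (2^n × 0.42 mg/kg).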

The test system of assay [6] is Trypanosoma brucei rhodesiense. Nature of the assay: In Vitro measurement of inhibition of thymidine uptake in cell culture of Trypanosoma rhodesiense. The following applies: read-out: ID50 (the source's name). In short, it runs like this:
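Parasites harvested from infected rats and incubated 3 h across a drug concentration series, usually 0.1–100 µg/mL. Incorporation of radiolabeled thymidine measured. ID50 is the concentration (µg/mL) producing 50% inhibition.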

Assay [7] concerns Trypanosoma brucei rhodesiense. Nature of the assay: In Vitro measurement of inhibition of leucine uptake in cell culture of Trypanosoma rhodesiense. The following applies: read-out: ID50 (the source's name). The gist of the method:
as §2

The test system of assay [8] is Mus musculus. Nature of the assay: Trypanocidal Activity at I.C.E. value >0.3 when administered perorally.
The test system of assay [9] is Mus musculus. Nature of the assay: Trypanocidal Activity at I.C.E. value 0.34 when administered subcutaneously. The gist of the method: as §1
Assay [10] relates to Mus musculus. Kind of assay: Trypanocidal Activity at I.C.E. value 0.59 when administered perorally.
The test system of assay [11] is Mus musculus. Nature of the assay: Trypanocidal Activity at I.C.E. value 0.85 when administered subcutaneously. In short, it runs like this: as §3
The subject of assay [12] is Mus musculus. Kind of assay: Trypanocidal Activity at I.C.E. value 0.89 when administered subcutaneously. The gist of the method:
as §3

Assay [13] concerns Mus musculus. Kind of assay: Trypanocidal Activity at I.C.E. value 0.64 when administered subcutaneously. In short, it runs like this:
as §3

Assay [14] concerns Mus musculus. Kind of assay: Trypanocidal Activity at I.C.E. value 0.19 when administered perorally.

In the assay on Mus musculus [1], `Br.CSC(=N)N/N=C/c1ccc(-c2cn3cc(C)ccc3[n+]2C)cc1.[Br-]` came in with a CD50 of 26 mg/kg. For the same compound, the IC50 in [2] was greater than 10 µg/mL; in assay [3] it was 4 µg/mL.
For `COc1ccc2n(c1)cc(-c1ccc(/C=N/NC(=N)N)cc1)[n+]2C.Cc1ccc(S(=O)(=O)O)cc1.Cc1ccc(S(=O)(=O)[O-])cc1`, the CD50 was 6.6 mg/kg in the assay with Mus musculus [4] and 0.4 mg/kg with Mus musculus [5]. The IC50 worked out at 5.9 µg/mL in [6] and 4.3 µg/mL in [7].
In the case of `Br.CC/N=C(\NCC)N/N=C/C=C/c1ccc(-c2cn3ccccc3[n+]2C)cc1.[Br-]`, the CD50 came to 53 mg/kg in the assay with Mus musculus [8] and 13 mg/kg in the assay with Mus musculus [9].
With `C[n+]1c(-c2ccc(/C=N/NC(=N)NO)cc2)cn2ccccc21.Cc1ccc(S(=O)(=O)O)cc1.Cc1ccc(S(=O)(=O)[O-])cc1`, the CD50 in the assay with Mus musculus [10] is 6.6 mg/kg; in the assay with Mus musculus [11], 0.8 mg/kg.
The compound `C[n+]1c(/C=C/c2ccc(/C=N/NC(=N)N)cc2)cn2ccccc21.Cc1ccc(S(=O)(=O)O)cc1.Cc1ccc(S(=O)(=O)[O-])cc1` displayed a CD50 in the assay with Mus musculus [12] of 0.1 mg/kg. In addition, the IC50 in assay [6] worked out at 2.7 µg/mL; in [7], 9.3 µg/mL.
As for `Br.C[n+]1c(COc2ccc(/C=N/NC3=NCCCN3)cc2)cn2cc(C(F)(F)F)ccc21.[Br-]`, the CD50 in the assay with Mus musculus [13] was found to be 1.6 mg/kg; in the assay with Mus musculus [14], 106 mg/kg. The values for the IC50 in assay [6] and in assay [7] were 0.4 µg/mL and 0.5 µg/mL, respectively.
